Data set [1] is described as follows: Bioavailability in dog at 5 mg/kg, po and 2 mg/kg, iv. In kind it is ADME, organism-based, Canis lupus familiaris. The conditions noted are these: in vivo. In short, it runs like this:
(§1)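 Animals fasted overnight. Oral dose given as a suspension in 0.5% methylcellulose, 0.3% Tween-80 and 1% NMP. IV bolus of 2 mg/kg given in 70% PEG-400:30% water. N = 3 per dose and per route. Plasma kept on ice, spun at 4 °C and stored at about −20 °C. Calibration standards prepared in blank plasma, LOQ 7 ng/mL. Non-compartmental analysis.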

Data set [2] in a line: Cytotoxicity against human HuH7 cells assessed as reduction in cell viability by MTT assay. In kind it is cell-based. The note with it: Huh-7 cells, read-out: TC50 (the source's name). In short, it runs like this: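 Cytotoxicity (TC50) measured by MTT read-out in the Huh-7 cell line.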
The subject of data set [3] is Macaca mulatta. The data set can be described thus: Volume of distribution at steady state in rhesus monkey at 5 mg/kg, po and 2 mg/kg, iv. The conditions noted are these: in vivo, read-out: Vdss.
The nature of data set [4]: Cmax in rat at 5 mg/kg, po and 2 mg/kg, iv. The data set is classed as ADME, organism-based. The conditions noted are these: in vivo. In short, it runs like this:
as §1

Data set [5] is described as follows: Inhibition of Hepatitis C virus genotype 1b C-terminal truncated NS5B RNA dependent RNA polymerase delta21 expressed in Escherichia coli by scintillation proximity assay. Also noted: species or system Hepatitis C virus subtype 1b. The method in brief:
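Biochemical polymerase inhibition using a C-terminally truncated GT1b NS5BΔ21 construct. Values are the mean of duplicate measurements (n ≥ 2).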
On the technique in general: SPA uses beads or plates that emit light when radiolabelled molecules are held near them.

A short description of data set [6]: AUC in rat at 5 mg/kg, po and 2 mg/kg, iv. In kind it is ADME, organism-based. The conditions noted are these: plasma. In short, it runs like this: as §1
Data set [7] in a line: Half life in rat at 5 mg/kg, po and 2 mg/kg, iv. The data set is classed as ADME, organism-based. The note with it: in vivo. In short, it runs like this: as §1
Data set [8] deals with Macaca mulatta. The experiment in a line: Half life in rhesus monkey at 5 mg/kg, po and 2 mg/kg, iv. The note with it: in vivo.
The nature of data set [9]: Half life in rhesus monkey liver microsomes at 2 uM. In general terms: Liver microsomes are vesicles of endoplasmic reticulum, rich in cytochrome P450 enzymes.
A short description of data set [10]: AUC in dog at 5 mg/kg, po and 2 mg/kg, iv. In kind it is ADME, organism-based, Canis lupus familiaris. The note with it: plasma. In short, it runs like this: as §1
A short description of data set [11]: Volume of distribution at steady state in rat at 5 mg/kg, po and 2 mg/kg, iv. The note with it: in vivo, read-out: Vdss. The data set is classed as ADME, organism-based. The method in brief:
as §1

Data set [12] relates to Hepatitis C virus. The data set can be described thus: Antiviral activity against Hepatitis C virus genotype 1a infected in human Huh cells assessed as inhibition of viral replication by RT-PCR-based replicon assay. The data set is classed as functional, cell-based, Hepacivirus hominis. The note with it: subtype 1a. In short, it runs like this:
(§2)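 HCV replicon EC50 determined in duplicate, using either a GT1b luciferase reporter read-out or RT-PCR quantification of replicon RNA.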
In general terms: Replicon systems follow genome replication, usually without infectious particles.

Data set [13] in a line: Cmax in rat at 5 mg/kg, po. In kind it is ADME, organism-based. Also noted: dose 5 mg/kg, route oral. The conditions noted are these: in vivo. The method in brief: (§3)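 Rats fasted overnight, then given a single compound orally at 5 mg/kg in 0.5% methylcellulose, 0.3% Tween-80 and 1% NMP. Plasma Cmax measured. Liver/plasma concentration ratio taken at 8 h for single-compound dosing.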

Data set [14] in a line: Clearance in rhesus monkey at 2 mg/kg, iv. The note with it: in vivo.
For data set [15], the system named is Macaca mulatta. The experiment in a line: AUC in rhesus monkey at 5 mg/kg, po and 2 mg/kg, iv. The conditions noted are these: plasma.
Data set [16] has as its system Macaca mulatta. The experiment in a line: Bioavailability in rhesus monkey at 5 mg/kg, po and 2 mg/kg, iv. The conditions noted are these: in vivo.
The nature of data set [17]: Clearance in rat at 2 mg/kg, iv. Also on record: dose 2 mg/kg, route intravenous. The note with it: in vivo. In kind it is ADME, organism-based. In short, it runs like this:
as §1

Data set [18] is described as follows: Clearance in dog at 2 mg/kg, iv. Also noted: dose 2 mg/kg, route intravenous. The data set is classed as ADME, organism-based, Canis lupus familiaris. The note with it: in vivo. The method in brief:
as §1

A short description of data set [19]: Volume of distribution at steady state in dog at 5 mg/kg, po and 2 mg/kg, iv. In kind it is ADME, organism-based, Canis lupus familiaris. The conditions noted are these: in vivo, read-out: Vdss. In short, it runs like this: as §1
For data set [20], the system named is Hepatitis C virus. The experiment in a line: Antiviral activity against Hepatitis C virus genotype 1b infected in human Huh cells assessed as inhibition of viral replication by luciferase reporter assay. The data set is classed as functional, cell-based, Hepacivirus hominis. In short, it runs like this:
as §2

Data set [21] relates to Macaca mulatta. The data set can be described thus: Cmax in rhesus monkey at 5 mg/kg, po and 2 mg/kg, iv. The note with it: in vivo.
Data set [22] is described as follows: Ratio of drug up take in liver to plasma of rat at 5 mg/kg, po measured at 8 hrs post dose. Also noted: dose 5 mg/kg, route oral. The data set is classed as ADME, organism-based. In short, it runs like this:
as §3

Data set [23] is described as follows: Cmax in dog at 5 mg/kg, po and 2 mg/kg, iv. The conditions noted are these: in vivo. The data set is classed as ADME, organism-based, Canis lupus familiaris. The method in brief: as §1
The test system of data set [24] is Hepatitis C virus. The data set can be described thus: Antiviral activity against Hepatitis C virus genotype 1b infected in human Huh cells assessed as inhibition of viral replication by RT-PCR-based replicon assay. The data set is classed as functional, cell-based, Hepacivirus hominis. In short, it runs like this:
as §2

Data set [25] can be described thus: Half life in rat liver microsomes at 2 uM. In kind it is ADME. In short, it runs like this:
(§4)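 Stability in liver microsomes with 2 µM initial compound concentration; half-life recorded.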

The nature of data set [26]: Half life in dog liver microsomes at 2 uM. The data set is classed as ADME, Canis lupus familiaris. In short, it runs like this:
as §4

The nature of data set [27]: Half life in dog at 5 mg/kg, po and 2 mg/kg, iv. The note with it: in vivo. In kind it is ADME, organism-based, Canis lupus familiaris. In short, it runs like this: as §1
Data set [28] can be described thus: Permeability coefficient, Kp for ratio of drug uptake in liver to plasma in rat. The data set is classed as ADME.
Data set [29] can be described thus: Bioavailability in rat at 5 mg/kg, po and 2 mg/kg, iv. The data set is classed as ADME, organism-based. The conditions noted are these: in vivo. The method in brief:
as §1

The nature of data set [30]: Lipophilicity, log D of the compound at pH 7.4. The data set is classed as physicochemical. The note with it: buffer.
Data set [31] deals with Salmonella typhimurium. The experiment in a line: Mutagenic activity in Salmonella typhimurium at 315 to 5000 ug/plate by Ames test in absence of S9 fraction. The note with it: salmonella enterica subsp. enterica serovar typhimurium. In kind it is toxicity, organism-based. In short, it runs like this: (§5)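 Ames test on the free carboxylic acid forms using multiple strains and strain TA100 of Salmonella typhimurium, at 315–5000 µg per plate, run with and without S9 metabolic activation.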

Data set [32] has as its system Salmonella typhimurium. The data set can be described thus: Mutagenic activity in Salmonella typhimurium at 315 to 5000 ug/plate by Ames test in presence of S9 fraction. In kind it is toxicity, organism-based. The conditions noted are these: salmonella enterica subsp. enterica serovar typhimurium. In short, it runs like this: as §5
A short description of data set [33]: Permeability from apical to basolateral side of human Caco2 cells. The data set is classed as ADME, cell-based. The conditions noted are these: Caco-2, read-out: permeability. In short, it runs like this:
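Caco-2 permeability measured in the apical-to-basolateral direction, reported in cm/s.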

Data set [34] is described as follows: Half life in human liver microsomes at 2 uM. The data set is classed as ADME. In short, it runs like this: as §4
The nature of data set [35]: Plasma concentration in rat at 4 mg/kg, po as cassette dosing measured at 1 hr post dose. In kind it is ADME, organism-based. Also noted: dose 4 mg/kg, route oral. In short, it runs like this: (§6)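 Cassette dosing: a mixture of 4 compounds, each at 4 mg/kg, given orally to 2 fasted rats in 0.5% methylcellulose, 0.3% Tween-80 and 1% NMP. Plasma sampled at 1 and 2 h. Liver/plasma ratio determined at 2 h.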

Data set [36] is described as follows: Ratio of drug up take in liver to plasma of rat at 4 mg/kg, po as cassette dosing measured at 2 hrs post dose. The data set is classed as ADME, organism-based. Also noted: dose 4 mg/kg, route oral. In short, it runs like this: as §6
The nature of data set [37]: Plasma concentration in rat at 4 mg/kg, po as cassette dosing measured at 2 hrs post dose. Also noted: dose 4 mg/kg, route oral. The data set is classed as ADME, organism-based. The method in brief: as §6

With `CCOc1nc(NC(=O)C2(NC(=O)c3ccc4c(C5CCCC5)c(-c5ncc(Cl)cn5)n(C)c4c3)CCC2)ccc1/C=C/C(=O)O`, the bioavailability in data set [1] amounted to 40%; in [16], 11%; in [29] it was 42%. The CC50 in data set [2] came out at 56 µM. The values for the Vd in [3], in data set [11] and in data set [19] were 0.06 L/kg, 0.28 L/kg and 0.28 L/kg, respectively. Further, the peak concentration (Cmax) amounted to 5.8 µM in data set [4], 5.9 µM in [13], 2.6 µM in data set [21] and 10 µM in [23]. Moreover, the IC50 in [5] was 0.085 µM. Further, the AUC in [6] was 17 µM·h; in data set [10], 56 µM·h; in data set [15], 8.9 µM·h. For the same compound, the half-life in data set [7] was 1.5 h; in data set [8] it was 2 h; in data set [27], 6.1 h. For the same compound, the half-life at 2 µM in data set [9] came out at 0.533 h; in data set [25], 1.85 h; in data set [26], 3.65 h. Also, the results for the EC50 in data set [12], in data set [20] and in data set [24] were 0.027 µM, 0.015 µM and 0.014 µM, respectively. Moreover, the clearance in data set [14] turned out to be 0.09 L/h/kg; in [17], 0.186 L/h/kg; in data set [18], 0.054 L/h/kg. In data set [22], the Kp at 8 h amounted to 2. Also, the partition ratio (Kp) in [28] is 2.6. The compound further displayed a logD in [30] greater than 5.9.

Turning to `CCOc1nc(N)cnc1/C=C/C(=O)O`, the Activity entry in data set [31] and in [32] was “Non-toxic” each time.

Consider `CCOc1cc(NC(=O)C2(NC(=O)c3ccc4c(C5CCCC5)c(-c5ncc(Cl)cn5)n(C)c4c3)CCC2)ncc1/C=C/C(=O)O`, for which the CC50 in data set [2] was greater than 10 µM. For the same compound, the IC50 in [5] worked out at 0.085 µM. In addition, in [33], the Papp A→B came to 150 nm/s. Besides, the peak concentration (Cmax) in [13] turned out to be 1.8 µM. Moreover, the results for the half-life at 2 µM in data set [34] and in [25] were 2.42 h and 1.73 h, respectively. For the same compound, the EC50 in [20] worked out at 0.033 µM. In data set [30], the pH-dependent lipophilicity (logD) worked out at 3.

`CCOc1cc(NC(=O)C2(NC(=O)c3ccc4c(C5CCCC5)c(-c5ncc(Cl)cn5)n(C)c4c3)CCC2)cnc1/C=C/C(=O)O`: the CC50 in data set [2] was greater than 10 µM. The compound further yielded a 50% inhibitory concentration (IC50) in data set [5] of 0.11 µM. Besides, the Papp A→B in data set [33] is 75 nm/s. Also, in data set [35], the concentration at 1 h is 0.4 µM. Also, the half-life at 2 µM in [34] is 4.58 h; in data set [25] it was 2.38 h. In [20], the 50% effective concentration (EC50) came out at 0.02 µM. The concentration ratio (Kp) at 2 h in data set [36] was 5. In addition, the concentration at 2 h in data set [37] was determined as 0.1 µM. For the same compound, the logD in data set [30] came to 3.9.

Usually bioavailability stands for the share of a dose that reaches the circulation, judged against a reference dose that is usually intravenous. Broadly, the Cmax is the peak of the concentration-time curve. One may read the IC50 as the concentration needed to halve the response being measured. As usually defined, the AUC is concentration integrated over time. The term half-life denotes the time needed for the level to fall by half in the phase considered. The term EC50 denotes the concentration giving half of the maximal effect. What is called clearance is the rate of elimination divided by the concentration. A word on the Kp: it is tissue or fluid exposure divided by exposure in the circulation. Usually logD stands for lipophilicity at a set pH, counting ionised and neutral species.
